Source: ChEMBL document CHEMBL1129935, “Chromophore-modified bis-naphthalimides: synthesis and antitumor activity of bis-dibenz[de,h]isoquinoline-1,3-diones” (J Med Chem, 1997)

Tests used:
HT-29 = assay: In vitro cytotoxicity against HT-29 (human colon adenocarcinoma) cell line.; assay type: functional, cell-based
Summary of the method: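 Human colon carcinoma HT-29 cells, 3000/well in DMEM with 10% FBS, attached 24 h. Free bases dissolved in DMSO, final DMSO <1%, added as 1:4 serial dilutions. Exposure 72 h at 37 °C, 5% CO2. MTT added for 4 h, formazan solubilized overnight in 25% SDS (pH 2), absorbance read at 550 nm. IC50 taken as concentration giving 50% of control growth.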

Mus musculus [1] = assay: Median survival time of treated mice (T) compared to controls expressed as a percentage (%T/C) at the dose of 2.2 mg/kg (dose administered intraperitoneally on days 1, 5 and 9).; assay type: functional; details: route intraperitoneal
Summary of the method: (§1)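 M5076 murine sarcoma, 10^6 cells implanted intraperitoneally into C57Bl/6 mice. Median survival time recorded for treated (T) and control (C) groups. %T/C calculated as the treated median survival relative to the control median survival, times 100.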

Mus musculus [2] = assay: Median survival time of treated mice (T) compared to controls expressed as a percentage (%T/C) at the dose of 3.3 mg/kg (dose administered intraperitoneally on days 1, 5 and 9).; assay type: functional; details: route intraperitoneal; summary of the method: as §1
Mus musculus [3] = assay: Median survival time of treated mice (T) compared to controls expressed as a percentage (%T/C) at the dose of 5.0 mg/kg (dose administered intraperitoneally on days 1, 5 and 9).; assay type: functional; details: route intraperitoneal; summary of the method: as §1
Mus musculus [4] = assay: Median survival time of treated mice (T) compared to controls expressed as a percentage (%T/C) at the dose of 7.5 mg/kg (dose administered intraperitoneally on days 1, 5 and 9).; assay type: functional; details: route intraperitoneal; summary of the method: as §1
Mus musculus [5] = assay: Median survival time of Compound on C57B1/6 mice which was implanted intraperitoneally with M5076 murine sarcoma cells at the dose of 2.2 mg/kg (dose administered intraperitoneally on days 1, 5 and 9).; assay type: functional; details: route intraperitoneal; summary of the method: as §1
Mus musculus [6] = assay: Median survival time of Compound on C57B1/6 mice which was implanted intraperitoneally with M5076 murine sarcoma cells at the dose of 3.3 mg/kg (dose administered intraperitoneally on days 1, 5 and 9).; assay type: functional; details: route intraperitoneal; summary of the method: as §1
Mus musculus [7] = assay: Median survival time of Compound on C57B1/6 mice which was implanted intraperitoneally with M5076 murine sarcoma cells at the dose of 5.0 mg/kg (dose administered intraperitoneally on days 1, 5 and 9).; assay type: functional; details: route intraperitoneal; summary of the method: as §1
Mus musculus [8] = assay: Median survival time of Compound on C57B1/6 mice which was implanted intraperitoneally with M5076 murine sarcoma cells at the dose of 7.5 mg/kg (dose administered intraperitoneally on days 1, 5 and 9).; assay type: functional; details: route intraperitoneal; summary of the method: as §1
Mus musculus [9] = assay: Median survival time of Compound on C57B1/6 mice which was implanted intraperitoneally with M5076 murine sarcoma cells at the dose of 0.8 mg/kg (dose administered intraperitoneally on days 1, 5 and 9).; assay type: functional; details: route intraperitoneal
Summary of the method: (§2)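 M5076 murine sarcoma cells (10^6) implanted ip in C57Bl/6 mice. Agent given as its dimethanesulfonate salt dissolved in water. Median survival time (MST) recorded for treated and concurrent control groups. Activity expressed as %T/C, the treated MST as a percentage of the control MST.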

Mus musculus [10] = assay: Median survival time of treated mice (T) compared to controls expressed as a percentage (%T/C) at the dose of 0.8 mg/kg (dose administered intraperitoneally on days 1, 5 and 9).; assay type: functional; details: route intraperitoneal; summary of the method: as §2
Mus musculus [11] = assay: Median survival time of treated mice (T) compared to controls expressed as a percentage (%T/C) at the dose of 1.2 mg/kg (dose administered intraperitoneally on days 1, 5 and 9).; assay type: functional; details: route intraperitoneal; summary of the method: as §2
Mus musculus [12] = assay: Median survival time of treated mice (T) compared to controls expressed as a percentage (%T/C) at the dose of 1.8 mg/kg (dose administered intraperitoneally on days 1, 5 and 9).; assay type: functional; details: route intraperitoneal; summary of the method: as §2
Mus musculus [13] = assay: Median survival time of Compound on C57B1/6 mice which was implanted intraperitoneally with M5076 murine sarcoma cells at the dose of 1.2 mg/kg (dose administered intraperitoneally on days 1, 5 and 9).; assay type: functional; details: route intraperitoneal; summary of the method: as §2
Mus musculus [14] = assay: Median survival time of Compound on C57B1/6 mice which was implanted intraperitoneally with M5076 murine sarcoma cells at the dose of 1.8 mg/kg (dose administered intraperitoneally on days 1, 5 and 9).; assay type: functional; details: route intraperitoneal; summary of the method: as §2

| Compound | IC50 (HT-29) [nM] | also measured |
| --- | --- | --- |
| O=C1c2cccc3cccc(c23)C(=O)N1CCNCCCNCCN1C(=O)c2cccc3cccc(c23)C1=O [ELINAFIDE] | 14 | T/C (Mus musculus [1]): 91%; T/C (Mus musculus [2]): 91%; T/C (Mus musculus [3]): 102%; T/C (Mus musculus [4]): 89%; MST (Mus musculus [5]): 21.5 days; MST (Mus musculus [6]): 21.5 days; MST (Mus musculus [7]): 24 days; MST (Mus musculus [8]): 21 days |
| CN(CCN(C)CCN1C(=O)c2cccc3cc4ccccc4c(c23)C1=O)CCN1C(=O)c2cccc3cc4ccccc4c(c23)C1=O | 75 | – |
| O=C1c2cccc3cc4c([N+](=O)[O-])cccc4c(c23)C(=O)N1CCNCCCNCCN1C(=O)c2cccc3cc4c([N+](=O)[O-])cccc4c(c23)C1=O | 35 | – |
| O=C1c2cccc3cc4ccccc4c(c23)C(=O)N1CCCNCCCCNCCCN1C(=O)c2cccc3cc4ccccc4c(c23)C1=O | 200 | – |
| O=C1c2cccc3cc4ccccc4c(c23)C(=O)N1CCN1CCCN(CCN2C(=O)c3cccc4cc5ccccc5c(c34)C2=O)C1 | 2 | – |
| O=C1c2cccc3cc4c([N+](=O)[O-])cccc4c(c23)C(=O)N1CCNCCNCCN1C(=O)c2cccc3cc4c([N+](=O)[O-])cccc4c(c23)C1=O | 95 | – |
| O=C1c2cccc3cc4ccccc4c(c23)C(=O)N1CCNCCCCCNCCN1C(=O)c2cccc3cc4ccccc4c(c23)C1=O | 9 | – |
| O=C1c2cccc3cc4ccccc4c(c23)C(=O)N1CCCNCCNCCCN1C(=O)c2cccc3cc4ccccc4c(c23)C1=O | 95 | – |
| O=C1c2cccc3cc4ccccc4c(c23)C(=O)N1CCCCNCCCN1C(=O)c2cccc3cc4ccccc4c(c23)C1=O | 70 | – |
| O=C1c2cccc3cc4ccccc4c(c23)C(=O)N1CCNCCN1C(=O)c2cccc3cc4ccccc4c(c23)C1=O | 30 | – |
| O=C1c2cccc3cc4ccccc4c(c23)C(=O)N1CCNCCCCNCCN1C(=O)c2cccc3cc4ccccc4c(c23)C1=O | 41 | – |
| CN(C)CCN1C(=O)c2cccc3cc(N)cc(c23)C1=O [AMONAFIDE] | 3000 | – |
| O=C1c2cccc3cc4ccccc4c(c23)C(=O)N1CCCNCCCNCCCN1C(=O)c2cccc3cc4ccccc4c(c23)C1=O | 90 | – |
| O=C1c2cccc3cc4ccccc4c(c23)C(=O)N1CCCNCCCN1C(=O)c2cccc3cc4ccccc4c(c23)C1=O | 20 | – |
| CN(CCCN1C(=O)c2cccc3cc4ccccc4c(c23)C1=O)CCCN1C(=O)c2cccc3cc4ccccc4c(c23)C1=O | 19 | – |
| O=C1c2cccc3cc4ccccc4c(c23)C(=O)N1CCNCCCNCCN1C(=O)c2cccc3cc4ccccc4c(c23)C1=O | 4 | MST (Mus musculus [9]): 31.5 days; T/C (Mus musculus [10]): 143%; T/C (Mus musculus [11]): 155%; T/C (Mus musculus [12]): 143%; MST (Mus musculus [13]): 34 days; MST (Mus musculus [14]): 31.2 days |
| O=C1c2cccc3cc4ccccc4c(c23)C(=O)N1CCNCCNCCN1C(=O)c2cccc3cc4ccccc4c(c23)C1=O | 9 | – |
| CN(C)CCN1C(=O)c2cccc3cc4ccccc4c(c23)C1=O [AZONAFIDE] | 140 | – |
| O=C1c2cccc3cc4ccccc4c(c23)C(=O)N1CCCNCCN1C(=O)c2cccc3cc4ccccc4c(c23)C1=O | 2000 | – |
| CN(C)CCN1C(=O)c2cccc3cc([N+](=O)[O-])cc(c23)C1=O [MITONAFIDE] | 600 | – |
